Data reported in ChEMBL document CHEMBL4665669, “Novel tertiary sulfonamide derivatives containing benzimidazole moiety as potent anti-gastric cancer agents: Design, synthesis and SAR studies” (Eur J Med Chem, 2019).

Legend:
MCF7 = assay: Anticancer activity against human MCF7 cells assessed as inhibition of cell proliferation after 48 hrs by MTT assay; type: functional, cell-based; conditions: MCF7, 48 h
Outline: (§1)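 MTT assay with 48 h compound exposure. MTT solution was then added and incubated 4 h at 37 °C, the supernatant discarded and formazan dissolved in DMSO, with absorbance read at 490 nm. IC50 values were calculated from three independent experiments, reported as mean SD.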

PC-3 = assay: Anticancer activity against human PC-3 cells assessed as inhibition of cell proliferation after 48 hrs by MTT assay; type: functional, cell-based; conditions: PC-3, 48 h; outline: as §1
MGC-803 = assay: Anticancer activity against human MGC-803 cells assessed as inhibition of cell proliferation after 48 hrs by MTT assay; type: functional, cell-based; conditions: MGC-803, 48 h; outline: as §1
[1] = Inhibition of HIF in human LN229 cells transfected with HRE-luc/LacZ by dual luciferase reporter gene assay; type: cell-based; conditions: LN-229
Carbonic anhydrase 9 = Carbonic anhydrase 9 (Homo sapiens, UniProt Q16790); assay: Inhibition of recombinant human CA9 preincubated for 15 mins by phenol red dye based stopped flow CO2 hydration assay
HGC-27 = assay: Anticancer activity against human HGC-27 cells assessed as inhibition of cell proliferation after 48 hrs by MTT assay; type: functional, cell-based; conditions: HGC-27, 48 h; outline: as §1
SGC-7901 = assay: Anticancer activity against human SGC-7901 cells assessed as inhibition of cell proliferation after 48 hrs by MTT assay; type: functional, cell-based; conditions: SGC-7901, 48 h; outline: as §1
GES1 = assay: Cytotoxicity against human GES1 cells assessed as inhibition of cell proliferation after 48 hrs by MTT assay; type: cell-based; conditions: GES1, 48 h
Outline: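 Normal gastric epithelial GES-1 cells were exposed to compound for 48 h. MTT was then added for 4 h at 37 °C. Formazan was dissolved in DMSO after the supernatant was removed, and absorbance was read at 490 nm. IC50 was computed from three independent experiments, given as mean SD.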

SMILES: Cc1ccc(S(=O)(=O)N(Cc2nc3ccccc3[nH]2)c2ccccc2)cc1
- IC50 (MCF7): 49.7 µM
- IC50 (PC-3): > 50 µM
- IC50 (MGC-803): 45.2 µM

SMILES: COc1ccc(N(Cc2nc3ccccc3[nH]2)S(=O)(=O)c2ccc(C)cc2)cc1
- IC50 (MCF7): > 50 µM
- IC50 (PC-3): > 50 µM
- IC50 (MGC-803): > 50 µM

SMILES: COc1cc(N(Cc2ccccc2)S(=O)(=O)c2ccc(C)cc2)cc(OC)c1OC
- IC50 (MCF7): 10.2 µM
- IC50 (PC-3): 7.81 µM
- IC50 (MGC-803): 3.57 µM

SMILES: COc1cc(N(Cc2nc3ccccc3[nH]2)C(=O)c2ccccc2)cc(OC)c1OC
- IC50 (MCF7): > 50 µM
- IC50 (PC-3): > 50 µM
- IC50 (MGC-803): > 50 µM

SMILES: Cc1ccc(N(Cc2nc3ccccc3[nH]2)S(=O)(=O)c2ccc(C)cc2)cc1
- IC50 (MCF7): > 50 µM
- IC50 (PC-3): 48.9 µM
- IC50 (MGC-803): 41.2 µM

SMILES: COc1ccc(N(Cc2nc3ccccc3[nH]2)S(=O)(=O)c2ccc(C)cc2)cc1OC
- IC50 (MCF7): > 50 µM
- IC50 (PC-3): > 50 µM
- IC50 (MGC-803): > 50 µM

SMILES: COc1cc(N(Cc2nc3ccccc3[nH]2)C(=O)c2ccc(C)cc2)cc(OC)c1OC
- IC50 (MCF7): 49.2 µM
- IC50 (PC-3): 42 µM
- IC50 (MGC-803): 30.5 µM

SMILES: COc1ccc(CN(c2cc(OC)c(OC)c(OC)c2)S(=O)(=O)c2c(C)cc(C)cc2C)cc1
- IC50 (MCF7): 18.7 µM
- IC50 (PC-3): 14.8 µM
- IC50 (MGC-803): 6.44 µM

SMILES: COc1cc(N(Cc2nc3ccccc3[nH]2)C(=O)c2ccc(F)cc2)cc(OC)c1OC
- IC50 (MCF7): 45.2 µM
- IC50 (PC-3): 21.9 µM
- IC50 (MGC-803): 23.6 µM

SMILES: COc1ccc(C(=O)N(Cc2nc3ccccc3[nH]2)c2cc(OC)c(OC)c(OC)c2)cc1OC
- IC50 (MCF7): > 50 µM
- IC50 (PC-3): 34.9 µM
- IC50 (MGC-803): 22.4 µM

SMILES: COc1ccc(CN(c2cc(OC)c(OC)c(OC)c2)S(=O)(=O)c2ccccc2)cc1
- IC50 (MCF7): > 50 µM
- IC50 (PC-3): > 50 µM
- IC50 (MGC-803): > 50 µM

SMILES: COc1ccc(CN(c2cc(OC)c(OC)c(OC)c2)S(=O)(=O)c2ccc(OC)c(OC)c2)cc1
- IC50 (MCF7): 22.7 µM
- IC50 (PC-3): 20.1 µM
- IC50 (MGC-803): 8.31 µM

SMILES: COc1ccc(CN(c2cc(OC)c(OC)c(OC)c2)S(=O)(=O)c2ccc(C)cc2)cc1
- IC50 (MCF7): 10.1 µM
- IC50 (PC-3): 8.22 µM
- IC50 (MGC-803): 4.34 µM

SMILES: COc1cc(N(Cc2ccc(Br)cc2)S(=O)(=O)c2ccc(C)cc2)cc(OC)c1OC
- IC50 (MCF7): 10.9 µM
- IC50 (PC-3): 4.68 µM
- IC50 (MGC-803): 1.61 µM

SMILES: COc1ccc(S(=O)(=O)N(Cc2ccc3c(c2)OC(C)(C)C=C3)c2ccccc2)cc1OC
- IC50 [1]: 0.59 µM

SMILES: Cc1ccc(N(CC(C)F)S(=O)(=O)c2ccc([N+](=O)[O-])cc2)cc1 (configuration not stated)
- IC50 (Carbonic anhydrase 9): 0.0042 µM

SMILES: COc1cc(N(Cc2cccc(C)c2)S(=O)(=O)c2ccc(C)cc2)cc(OC)c1OC
- IC50 (MCF7): 14.3 µM
- IC50 (PC-3): 8.58 µM
- IC50 (MGC-803): 4.34 µM

SMILES: COc1cc(N(Cc2ccc(F)cc2)S(=O)(=O)c2ccc(C)cc2)cc(OC)c1OC
- IC50 (MCF7): 19.2 µM
- IC50 (PC-3): 20.7 µM
- IC50 (MGC-803): 3.75 µM

SMILES: COc1cc(N(Cc2nc3ccccc3[nH]2)C(=O)c2ccc(C(C)(C)C)cc2)cc(OC)c1OC
- IC50 (MCF7): 48.8 µM
- IC50 (PC-3): 46 µM
- IC50 (MGC-803): > 50 µM

SMILES: Cc1ccc(S(=O)(=O)N(Cc2nc3ccccc3[nH]2)c2ccc(F)cc2)cc1
- IC50 (MCF7): > 50 µM
- IC50 (PC-3): 45 µM
- IC50 (MGC-803): 34.6 µM

SMILES: COc1cc(N(Cc2csc3ccc(Cl)cc23)S(=O)(=O)c2ccc(C)cc2)cc(OC)c1OC
- IC50 (MCF7): 8.95 µM
- IC50 (PC-3): 15.2 µM
- IC50 (MGC-803): 3.45 µM

SMILES: COc1cc(N(Cc2ccc(Cl)cc2)S(=O)(=O)c2ccc(C)cc2)cc(OC)c1OC
- IC50 (MCF7): 18.6 µM
- IC50 (PC-3): 14.6 µM
- IC50 (MGC-803): 1.72 µM

SMILES: COc1cc(N(Cc2nc3ccccc3[nH]2)C(=O)c2cccc(Cl)c2)cc(OC)c1OC
- IC50 (MCF7): 34.9 µM
- IC50 (PC-3): > 50 µM
- IC50 (MGC-803): > 50 µM

SMILES: Cc1ccc(S(=O)(=O)N(Cc2nc3ccccc3[nH]2)c2ccc(Cl)cc2)cc1
- IC50 (MCF7): 38.3 µM
- IC50 (PC-3): 42.2 µM
- IC50 (MGC-803): 24.8 µM

SMILES: COc1cc(N(Cc2nc3ccccc3[nH]2)S(=O)(=O)c2ccccc2Cl)cc(OC)c1OC
- IC50 (MCF7): 38.1 µM
- IC50 (PC-3): 34.5 µM
- IC50 (MGC-803): 19.1 µM

SMILES: COc1ccc(CN(c2cc(OC)c(OC)c(OC)c2)S(=O)(=O)c2ccc(C(C)(C)C)cc2)cc1
- IC50 (MCF7): 32.7 µM
- IC50 (PC-3): 28.6 µM
- IC50 (MGC-803): 10.3 µM

SMILES: COc1cc(N(Cc2nc3ccccc3[nH]2)S(=O)(=O)c2ccc(C(C)(C)C)cc2)cc(OC)c1OC
- IC50 (MCF7): 33.6 µM
- IC50 (PC-3): 29.8 µM
- IC50 (MGC-803): 24.1 µM

SMILES: COc1ccc(S(=O)(=O)N(Cc2nc3ccccc3[nH]2)c2cc(OC)c(OC)c(OC)c2)cc1OC
- IC50 (MCF7): 47.7 µM
- IC50 (PC-3): 30.4 µM
- IC50 (MGC-803): 22.5 µM

SMILES: O=c1[nH]cc(F)c(=O)[nH]1 [FLUOROURACIL]
- IC50 (MCF7): 17.1 µM
- IC50 (PC-3): 18.4 µM
- IC50 (HGC-27): 4.28 µM
- IC50 (SGC-7901): 5.54 µM
- IC50 (GES1): 10.2 µM

SMILES: COc1cc(N(Cc2nc3ccccc3[nH]2)C(=O)c2ccc(Br)cc2)cc(OC)c1OC
- IC50 (MCF7): > 50 µM
- IC50 (PC-3): 19.9 µM
- IC50 (MGC-803): 14.6 µM

SMILES: COc1cc(N(Cc2nc3ccccc3[nH]2)S(=O)(=O)c2ccc(F)cc2)cc(OC)c1OC
- IC50 (MCF7): 9.38 µM
- IC50 (PC-3): 7.99 µM
- IC50 (MGC-803): 5.68 µM

SMILES: COc1cc(N(Cc2nc3ccccc3[nH]2)S(=O)(=O)c2ccccc2)cc(OC)c1OC
- IC50 (MCF7): 27.3 µM
- IC50 (PC-3): 25.5 µM
- IC50 (MGC-803): 12.4 µM

SMILES: COc1cc(N(Cc2nc3ccccc3[nH]2)S(=O)(=O)c2ccc(Br)cc2)cc(OC)c1OC
- IC50 (MCF7): 7.74 µM
- IC50 (PC-3): 6.89 µM
- IC50 (MGC-803): 2.19 µM
